Sampled rows, rich in hits. Any-hit rate of the full collection: about 6.8%.
PHOSPHO1 inh: blocks human PHOSPHO1 phosphatase activity. recombinant PHOSPHO1, absorbance phosphatase assay. 290,000 tested, 1.1% active. Q8TCT1. inhibition, % at 13.3 µM. AID 1565; in the data active means inhibition above about 60%
Target sequence (Q8TCT1 whole entry, looked up): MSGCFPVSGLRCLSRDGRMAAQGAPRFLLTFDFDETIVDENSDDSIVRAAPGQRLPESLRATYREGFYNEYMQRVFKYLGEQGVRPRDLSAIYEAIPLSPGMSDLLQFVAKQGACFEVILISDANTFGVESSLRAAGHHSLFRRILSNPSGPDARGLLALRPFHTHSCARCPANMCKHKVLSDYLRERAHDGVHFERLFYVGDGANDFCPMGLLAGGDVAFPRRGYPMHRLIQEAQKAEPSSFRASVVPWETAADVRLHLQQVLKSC
ALR H2O2 inh: blocks human ALR sulfhydryl oxidase activity; P55789; 290,000 tested, 3.8% active; purified ALR, DTT oxidation, H2O2 HRP-luminol luminescence; inhibition, % (test concentration not listed);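 active means mean replicate inhibition above about 79%, with every replicate also reaching it, limit read from the data; inconclusive means only one of the two criteria met; inactive means mean below limit and not every replicate reaching it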
Target sequence (P55789 whole entry, looked up): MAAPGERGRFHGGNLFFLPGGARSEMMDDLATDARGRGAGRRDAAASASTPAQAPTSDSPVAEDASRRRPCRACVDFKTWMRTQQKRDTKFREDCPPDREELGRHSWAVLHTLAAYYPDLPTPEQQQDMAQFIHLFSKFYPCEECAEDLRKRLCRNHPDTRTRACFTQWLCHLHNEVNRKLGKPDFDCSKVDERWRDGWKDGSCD
core dimer inh: HCV core protein dimerization inhibition | TR-FRET GST/Flag-core106 dimerization, 1536-well | inhibition, % at 5 µM | 300,000 tested, 0.33% active;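 active means inhibition above the mean of all tested compounds plus 3 SD, set per screening campaign, cut at about 45% in these data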
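Assay system: GST-tagged and Flag-tagged HCV core protein residues 1-106 / Times: compound-protein-antibody incubation 4 h at 22.5 °C / Signal: time-resolved FRET, ex 340 nm, em 617 and 671 nm / Evaluation: % inhibition based on acceptor/donor emission ratio / Benchmarks: wells lacking GST-core106 and wells with excess unlabelled core106 / Repeats: singlicate, one well per compound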
AI-2 QS mod: Vibrio harveyi AI-2 quorum sensing modulation | 300,000 tested, 0.4% active | Vibrio harveyi JMH597 AI-2 luminescence/OD600 ratio, 9 h; hits give low values; strain lacks LuxN and CqsS sensors; 0 = neutral-control median | activity change, % at 7.5 µM; in the data active means activity change below about -75%, passing the limit was not always enough; inconclusive means no clear call, values can overlap the other calls;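 further: luminescence divided by OD600 gain over 9 h not by final OD600 alone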
HSF1 inhib: HSF1 inhibition; activity change, negative = inhibition, % at 7.5 µM (by protocol); 300,000 tested, 0.77% active; AID 2098; NIH3T3-HGL HSE-luciferase, MG132-induced, luminescence 8 h; hits give low values;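 active means more than half of replicate wells show activity change below -50%, luminescence cut by over half; inconclusive means some wells, but at most half, below -50%; inactive means no replicate well below -50%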;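 further: luciferase reports HSF-1 transcriptional activity via heat shock element; 0% = median of DMSO wells and -100% = zero luminescence signal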
HSF1 activator: increases HSF-1 driven luciferase reporter signal; activation, % at 9 µM; 300,000 tested, 1.7% active; NIH3T3-HGL HSF-1 luciferase reporter, MG132, 8 h; 100% = twice DMSO control signal;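 active means mean replicate activation of at least 50% with a set share of replicates each reaching 50%; inconclusive means only one of those two conditions met; inactive means mean below 50% and too few replicates reaching it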;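 further: 0% = median of the neutral control wells and 100% = twice that signal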
* = called active by the depositor.

For Cc1ccc(C(=O)Nc2nnc(-c3ccco3)o2)cc1 the results were PHOSPHO1 inh -12.0, ALR H2O2 inh 7.7, core dimer inh 0.4, AI-2 QS mod 5.1, HSF1 inhib -26.0 and HSF1 activator -6.8.
`COc1ccc(/C=N/n2c(=S)n(C)c3ccccc32)cc1OC` gave PHOSPHO1 inh 73.3*, ALR H2O2 inh -5.1, core dimer inh 1.0, AI-2 QS mod 30.9, HSF1 inhib 0.3 and HSF1 activator 1.3.
`CC(C)C1=CC(=Nc2ccc(S(N)(=O)=O)cc2)C=C(C(C)C)C1=O` gave PHOSPHO1 inh 30.5, ALR H2O2 inh 98.8*, AI-2 QS mod 8.2, HSF1 inhib -2.8 and HSF1 activator -16.4.
O=C(O)CCNS(=O)(=O)c1cccc2nsnc12 was read as ALR H2O2 inh -17.1 and core dimer inh 4.3.
For Cc1cccc(-n2c(CCn3nc(C)c([N+](=O)[O-])c3C)n[nH]c2=S)c1 the results were PHOSPHO1 inh 96.9*, ALR H2O2 inh 91.9*, core dimer inh -2.1, AI-2 QS mod 10.1, HSF1 inhib -7.6 and HSF1 activator -21.2.
Screening CC(C)(C)C1CCC2(CC1)NC(=S)N(c1ccccc1)N2 (configuration not stated) returned PHOSPHO1 inh -0.9, ALR H2O2 inh -4.9, core dimer inh 1.9, AI-2 QS mod 13.2, HSF1 inhib 3.7 and HSF1 activator -8.9.
O=C1NCCC/C1=N/Nc1cc(F)ccc1F was read as PHOSPHO1 inh -5.5, core dimer inh 5.9, AI-2 QS mod 20.6, HSF1 inhib 10.8 and HSF1 activator 30.4.
`Cc1sc(Cc2nc(O)cs2)nc1-c1ccccc1` gave PHOSPHO1 inh 7.3, ALR H2O2 inh 97.3*, core dimer inh 3.3, AI-2 QS mod -1.0, HSF1 inhib -1.0 and HSF1 activator 11.0.
CCn1c(SCC(=O)NCC2CCCO2)nnc1-c1ccc(Cl)cc1 (configuration not stated) was read as PHOSPHO1 inh 32.2, ALR H2O2 inh -3.8, core dimer inh -2.2, AI-2 QS mod 9.2, HSF1 inhib 10.1 and HSF1 activator 29.2.
Screening Cn1c(=O)c2c(nc(Cl)n2CC(=O)N2CCCCC2)n(C)c1=O returned PHOSPHO1 inh -12.4, ALR H2O2 inh -22.8, core dimer inh 4.6, AI-2 QS mod 39.0, HSF1 inhib -3.9 and HSF1 activator 10.1.
`N#CNC(=Nc1ccccc1)SCc1ccc(C(=O)O)cc1` gave PHOSPHO1 inh 15.8, ALR H2O2 inh -2.6, core dimer inh -2.8, AI-2 QS mod 3.3, HSF1 inhib -0.2 and HSF1 activator 11.5.
`CC1=C(C(=O)Nc2cc(-c3cccc(F)c3)[nH]n2)C2(CCCCC2)OC1=O` gave PHOSPHO1 inh -2.0, ALR H2O2 inh 85.8*, core dimer inh 13.4, AI-2 QS mod 25.8, HSF1 inhib -1.1 and HSF1 activator 9.8.
COc1ccc(C/C(C)=N/NC(=S)Nc2ccc(C(C)C)cc2)cc1 was read as PHOSPHO1 inh -12.3, ALR H2O2 inh 2.8, core dimer inh 0.2, AI-2 QS mod 27.5, HSF1 inhib 0.7 and HSF1 activator -2.7.
Cc1cccc(N(C)Cc2nnc(-c3cccc(Br)c3)o2)c1 was read as PHOSPHO1 inh 32.7, ALR H2O2 inh 8.9, core dimer inh 1.6, AI-2 QS mod 12.2, HSF1 inhib 3.6 and HSF1 activator -1.3.
Nc1nonc1C(=O)N/N=C/c1cc(Br)ccc1O was read as PHOSPHO1 inh -3.9, ALR H2O2 inh -6.2, core dimer inh -17.2, AI-2 QS mod -88.7*, HSF1 inhib -31.7 and HSF1 activator -46.7.
Screening COc1ccc(N(CC(=O)Nc2ccc(OC)c(OC)c2)S(=O)(=O)c2ccccc2)cc1Cl returned PHOSPHO1 inh 29.0, ALR H2O2 inh -23.2, core dimer inh -0.7, AI-2 QS mod 6.0, HSF1 inhib 7.3 and HSF1 activator 5.7.
For CC(=O)Nc1ccc(-c2ccccc2)s1 the results were PHOSPHO1 inh -59.4, ALR H2O2 inh -3.8, core dimer inh -0.1, AI-2 QS mod 37.8, HSF1 inhib -5.6 and HSF1 activator 10.5.
For CC1CC(C)CN(CCCNC(=O)CN2C(=O)c3cccnc3Oc3ccc(Cl)cc32)C1 (configuration not stated) the results were PHOSPHO1 inh 6.9, ALR H2O2 inh -2.7, core dimer inh -24.4, AI-2 QS mod 22.3, HSF1 inhib -2.3 and HSF1 activator 0.5.
`COc1ccc(CN2C(=NC(=O)CCC3CCCC3)SC3CS(=O)(=O)CC32)cc1` (configuration not stated) gave PHOSPHO1 inh 31.9, ALR H2O2 inh 0.7, core dimer inh 8.9, AI-2 QS mod 19.2, HSF1 inhib -70.8* and HSF1 activator -77.7.
CC(=O)NC1C(=O)N=C(SCC(=O)Nc2sc3c(c2C#N)CCCCCC3)NC1=O (configuration not stated) was read as PHOSPHO1 inh 3.3, ALR H2O2 inh 98.9*, core dimer inh 1.1, AI-2 QS mod 17.3, HSF1 inhib -2.4 and HSF1 activator -6.4.
For CC(=O)Nc1ccc(S(=O)(=O)NCc2ccc(C(=O)NCc3ccc4c(c3)OCO4)cc2)cc1 the results were PHOSPHO1 inh -0.6, ALR H2O2 inh -1.2, core dimer inh -0.9, AI-2 QS mod 5.4, HSF1 inhib -61.7* and HSF1 activator -71.9.
`O=[N+]([O-])c1ccc(Sc2ccccc2)nc1` gave PHOSPHO1 inh -5.1, ALR H2O2 inh -1.1, core dimer inh -5.9, AI-2 QS mod 23.4, HSF1 inhib 16.9 and HSF1 activator 53.4*.
Screening NS(=O)(=O)c1ccc(Oc2ccc(S(N)(=O)=O)cc2)cc1 returned PHOSPHO1 inh 61.5*, ALR H2O2 inh -0.8, core dimer inh -5.3, AI-2 QS mod 25.7, HSF1 inhib 4.9 and HSF1 activator 1.9.
Screening Cc1ccc(OCCn2cnc3ccccc3c2=O)c([N+](=O)[O-])c1 returned PHOSPHO1 inh -14.5, ALR H2O2 inh 3.6, core dimer inh -22.6, AI-2 QS mod 0.7, HSF1 inhib 25.6 and HSF1 activator 57.6*.
Screening CCn1c(COc2ccc(Cl)cc2)nnc1SCC(=O)Nc1ccc2c(c1)OCO2 returned PHOSPHO1 inh 60.5*, ALR H2O2 inh -19.4, core dimer inh 0.0 and AI-2 QS mod 12.8.
`O=C(COC(=O)c1ccccc1Nc1ccccc1)NCc1ccccc1Cl` gave PHOSPHO1 inh -5.2, ALR H2O2 inh 6.2, core dimer inh 0.6, AI-2 QS mod 44.4, HSF1 inhib 1.2 and HSF1 activator -2.1.
`CC(=O)c1c(C)oc2ccc(NS(=O)(=O)c3ccc(O)c(C(=O)O)c3)cc12` gave PHOSPHO1 inh 3.6, ALR H2O2 inh 16.0, core dimer inh 8.0, AI-2 QS mod 1.8, HSF1 inhib 3.2 and HSF1 activator 21.8.
O=C(NCCc1ccco1)C(=O)NCC1CCCN1S(=O)(=O)c1ccccc1 (configuration not stated) was read as ALR H2O2 inh 2.0, core dimer inh 4.5, AI-2 QS mod 3.4, HSF1 inhib -3.1 and HSF1 activator -6.5.
For CC(=O)N1c2ccc(S(=O)(=O)NCC3CCC(C(=O)N4CCC(C)CC4)CC3)cc2CC1C (configuration not stated) the results were PHOSPHO1 inh 2.1, ALR H2O2 inh -3.5, core dimer inh 2.2, HSF1 inhib 3.1 and HSF1 activator -5.5.

Screens deposited in PubChem by several laboratories.
